According to ChEMBL document CHEMBL1126026, “Synthesis and biological activity of new dimers in the 7H-pyrido[4,3-c] carbazole antitumor series” (1992):
Calls of active or inactive are those of the source. The calls are words filed in the database; no cut-off is given here.

Legend:
Calf thymus DNA = test: Affinity constant for calf thymus DNA; format: nucleic-acid assay; details: Bos taurus
Outline: (§1)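 Fluorescence competition assay with ethidium dimer at 25 °C in 0.1 M Tris-HCl, 0.1 M NaCl buffer, pH 7.4. Calf thymus DNA (1.6 × 10⁻⁶ M base pairs) was equilibrated with ethidium dimer for 24 h, then measured with varied drug concentrations. Excitation was 540 nm and emission 610 nm. Bound dye per base pair was derived by the Gaugain method. Ka was fitted from computed versus experimental displacement curves.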

L1210 [1] = test: Dose required to inhibit growth of L1210 cells after 24-h exposure to the compound; format: functional; details: Mus musculus, L1210, 24 h; read-out: ED50 (the source's name)
Outline: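 Exponentially growing L1210 cells were exposed to a range of drug concentrations for 24 h. The dose giving 50% growth inhibition was determined.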

L1210 [2] = test: Dose required to inhibit the cloning efficacy of L1210 cells to a factor of 0.37 after 24-h exposure to the compound; format: functional, Mus musculus
Outline: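 Exponentially growing L1210 cells were exposed to a range of drug concentrations for 24 h, then assessed by cloning. The dose reducing cloning efficiency to a factor of 0.37 was determined.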

Mus musculus [3] = organism: Mus musculus; test: Maximal tolerated dose against DBA2 mice inoculated with L1210 cells was determined; format: functional
Mus musculus [4] = organism: Mus musculus; test: Increase in life span, expressed as treated by control was determined in DBA2 mice inoculated with L1210 cells; format: functional
Outline: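 DBA2 mice inoculated with 10⁵ L1210 leukemia cells and treated with compound. Read-out was increase in life span as T/C × 100, the mean % survival of treated over control animals. Significance was tested by Student's test. Optimal dose in mg/kg was the dose that most extended the life time of treated mice.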

Mus musculus [5] = organism: Mus musculus; test: Optimal dose required against DBA2 mice inoculated with L1210 cells; format: functional
Outline: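 DBA2 mice were inoculated with 10⁵ L1210 cells. The optimal dose (mg/kg) was the dose giving the greatest increase in life time of treated mice relative to controls.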

Mus musculus [6] = organism: Mus musculus; test: Increase in life span, expressed as treated by control was determined in DBA2 mice inoculated with L1210 cells; NM denotes not measurable due to weak solubility; format: functional, organism-based
Outline: (§2)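 DBA2 mice were inoculated with 10⁵ L1210 cells and treated. Increase in life span was reported as mean survival of treated over control × 100. Significance was assessed by Student's test.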

Mus musculus [7] = organism: Mus musculus; test: Increase in life span, expressed as treated by control was determined in DBA2 mice inoculated with L1210 cells; NS denotes not significant; format: functional, organism-based; outline: as §2
Nucleic Acid = test: Affinity constant against calf thymus DNA; NM denotes not measurable due to weak solubility; format: nucleic-acid assay; details: Bos taurus; outline: as §1

Compound	Ka (Calf thymus DNA) [M⁻¹]	EC50 (L1210 [1]) [µM]	ED37 (L1210 [2]) [µM]	MTD (Mus musculus [3]) [mg/kg]	T/C (Mus musculus [4]) [%]	OD (Mus musculus [5]) [mg/kg]	T/C (Mus musculus [6])	T/C (Mus musculus [7])	Ka (Nucleic Acid)
COc1ccc2[nH]c3c(CNC(=O)[C@]4(O)O[C@H](CO)[C@H](O)[C@H]4O)cc4cc[n+](CCN5CCC(C6CCN(CC[n+]7ccc8cc(CNC(=O)[C@]9(O)O[C@H](CO)[C@H](O)[C@H]9O)c9[nH]c%10ccc(OC)cc%10c9c8c7)CC6)CC5)cc4c3c2c1	3e+06	2.15							
COc1ccc2[nH]c3ccc4cc[n+](CCN5CCC(C6CCN(CC[n+]7ccc8ccc9[nH]c%10ccc(OC)cc%10c9c8c7)CC6)CC5)cc4c3c2c1.CS(=O)(=O)O.CS(=O)(=O)O.CS(=O)(=O)[O-].CS(=O)(=O)[O-]			0.02	10	182	10			
COc1ccc2[nH]c3c(C(=O)O)cc4cc[n+](CCN5CCC(C6CCN(CC[n+]7ccc8cc(C(=O)O)c9[nH]c%10ccc(OC)cc%10c9c8c7)CC6)CC5)cc4c3c2c1.CS(=O)(=O)O.CS(=O)(=O)O.CS(=O)(=O)[O-].CS(=O)(=O)[O-]	250000	> 0.8	>0.8				Not measurable		
COc1ccc2[nH]c3ccc4cc[n+](CCN5CCC(C6CCN(CC[n+]7ccc8ccc9[nH]c%10ccc(OC)cc%10c9c8c7)CC6)CC5)cc4c3c2c1.[Cl-].[Cl-] [DITERCALINIUM CHLORIDE]		0.19	0.024	10	182	10			
COc1ccc2c(c1)c1c3c(ccc1n2C)CCN(CCN1CCC(C2CCN(CCN4CCc5ccc6c(c5C4)c4cc(OC)ccc4n6C)CC2)CC1)C3.CS(=O)(=O)O.CS(=O)(=O)O	4e+07	0.66	0.6	10		10		inactive	
COc1ccc2[nH]c3c(CN)cc4cc[n+](CCN5CCC(C6CCN(CC[n+]7ccc8cc(CN)c9[nH]c%10ccc(OC)cc%10c9c8c7)CC6)CC5)cc4c3c2c1.CS(=O)(=O)O.CS(=O)(=O)O.CS(=O)(=O)[O-].CS(=O)(=O)[O-]	2e+07	0.057	0.066	20		10		inactive	
COc1ccc2[nH]c3c(C)cc4cc[n+](CCN5CCC(C6CCN(CC[n+]7ccc8cc(C)c9[nH]c%10ccc(OC)cc%10c9c8c7)CC6)CC5)cc4c3c2c1.CS(=O)(=O)O.CS(=O)(=O)O.CS(=O)(=O)[O-].CS(=O)(=O)[O-]	5e+08	0.37	0.1	11	172	7			
COc1ccc2[nH]c3c(CNC(=O)[C@@H](N)CCC(=O)O)cc4cc[n+](CCN5CCC(C6CCN(CC[n+]7ccc8cc(CNC(=O)[C@@H](N)CCC(=O)O)c9[nH]c%10ccc(OC)cc%10c9c8c7)CC6)CC5)cc4c3c2c1.CS(=O)(=O)O.CS(=O)(=O)O.CS(=O)(=O)[O-].CS(=O)(=O)[O-]		0.46	>0.58				Not measurable		Not measurable
COc1ccc2c(c1)c1c3c[n+](C)ccc3ccc1n2CCN1CCC(C2CCN(CCn3c4ccc(OC)cc4c4c5c[n+](C)ccc5ccc43)CC2)CC1.CS(=O)(=O)O.CS(=O)(=O)O.CS(=O)(=O)[O-].CS(=O)(=O)[O-]	> 1e+09	0.9		5	134	5			
COc1ccc2[nH]c3ccc4cc[n+](CCN5CCC(C6CCN(CC[n+]7ccc8ccc9[nH]c%10ccc(OC)cc%10c9c8c7)CC6)CC5)cc4c3c2c1	1e+07								
COc1ccc2c(c1)c1c3cnccc3ccc1n2CCN1CCC(C2CCN(CCn3c4ccc(OC)cc4c4c5cnccc5ccc43)CC2)CC1.CS(=O)(=O)O.CS(=O)(=O)O	1e+07	0.6		10		10		inactive	
COc1ccc2[nH]c3c(C(=O)NCCN4CCC(C5CCN(CCNC(=O)c6cc7ccncc7c7c6[nH]c6ccc(OC)cc67)CC5)CC4)cc4ccncc4c3c2c1	2e+08	11	30	10		10		inactive	
